From ChEMBL document CHEMBL4325887, “Lipophilic Permeability Efficiency Reconciles the Opposing Roles of Lipophilicity in Membrane Permeability and Aqueous Solubility” (J Med Chem, 2018)
In brackets after ≈: the same amount, converted by molar mass. Where a SMILES comes first, the peptide text is derived from it. [ ]: non-standard residue; d: D form. NMeY = CN[C@@H](Cc1ccc(O)cc1)C(=O)O; NMeF = CN[C@@H](Cc1ccccc1)C(=O)O; dNMeF = CN[C@H](Cc1ccccc1)C(=O)O; NMeA = CN[C@@H](C)C(=O)O; dNMeA = CN[C@H](C)C(=O)O; Sar = CNCC(=O)O

Assays:
[1] = Apparent permeability in human Caco2 cells; assay type: ADME, cell-based; conditions: Caco-2
Summary of the method: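 Apical-to-basolateral permeation (Papp, ×10-6 cm/s) was measured in quadruplicate. Compound was quantified by selected-mass UPLC-MS.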

[2] = Thermodynamic aqueous solubility of compound in pH 7.4 PBS by UPLC-MS analysis; assay type: physicochemical; conditions: PBS pH 7.4, pH 7.4; read-out: Therm_solubility
[3] = 1,9-decadiene/aqueous buffer solution partition coefficient, log D of the compound in PBS at pH 7.4 by shake flask method; assay type: physicochemical
[4] = Apparent permeability in low-efflux MDCK2 cells at 2 uM by lucifer yellow dye-based UPLC-MS analysis; assay type: ADME, cell-based, Canis lupus familiaris, MDCK-II; conditions: dog, MDCK
[5] = Apparent permeability of compound in pH 7.4 PBS after 16 hrs by PAMPA assay; assay type: ADME

| Papp [1] [×10⁻⁶ cm/s] | solubility thermodynamic [2] [µM] | logD hydrocarbon water [3] | Papp at 2 µM [4] [×10⁻⁶ cm/s] | SMILES | Papp at 16 h [5] [×10⁻⁶ cm/s] |
| --- | --- | --- | --- | --- | --- |
| > 10 | – | – | – | CC[C@H]1OC(=O)[C@H](C)[C@@H](O[C@H]2C[C@@](C)(OC)[C@@H](O)[C@H](C)O2)[C@H](C)[C@@H](O[C@@H]2O[C@H](C)C[C@H](N(C)C)[C@H]2O)[C@](C)(O)C[C@@H](C)/C(=N/OCOCCOC)[C@H](C)[C@@H](O)[C@]1(C)O | – |
| – | 33 (≈ 40.2 µg/mL) | 2.43 | 0.5 | C/C=C/C[C@@H](C)[C@@H](O)[C@H]1C(=O)N[C@@H]([C@@H](C)O)C(=O)N(C)CC(=O)N(C)[C@@H](CC(C)C)C(=O)N[C@@H](C(C)C)C(=O)N(C)[C@@H](CC(C)C)C(=O)N[C@@H](C)C(=O)N[C@H](C)C(=O)N(C)[C@@H](CC(C)C)C(=O)N(C)[C@@H](CC(C)C)C(=O)N(C)[C@@H](C(C)C)C(=O)N1C | – |
| – | 22 (≈ 25.2 µg/mL) | 3.94 | 1.8 | CC[C@@H]1NC(=O)[C@H](CC(C)C)N(C)C(=O)[C@H](C(C)C)N(C)C(=O)[C@H](CC(C)C)N(C)C(=O)[C@H](CC(C)C)N(C)C(=O)[C@@H](C)NC(=O)[C@H](C)NC(=O)[C@H](CC(C)C)N(C)C(=O)[C@H](C(C)C)NC(=O)[C@H](CC(C)C)N(C)C(=O)CN(C)C1=O | – |
| – | 0.12 (≈ 0.146 µg/mL) | 3.86 | 0.7 | C/C=C/C[C@@H](C)[C@@H](O)[C@H]1C(=O)N[C@@H](C(C)C)C(=O)N(C)CC(=O)N(C)[C@@H](CC(C)C)C(=O)N[C@@H](C(C)C)C(=O)N(C)[C@@H](CC(C)C)C(=O)N[C@@H](C)C(=O)N[C@H](C)C(=O)N(C)[C@@H](CC(C)C)C(=O)N(C)[C@@H](CC(C)C)C(=O)N(C)[C@@H](C(C)C)C(=O)N1C | – |
| – | 0.005 (≈ 0.00622 µg/mL) | 4.14 | – | C/C=C/C[C@@H](C)[C@@H](OC(C)=O)[C@H]1C(=O)N[C@@H](CC)C(=O)N(C)CC(=O)N(C)[C@@H](CC(C)C)C(=O)N[C@@H](C(C)C)C(=O)N(C)[C@@H](CC(C)C)C(=O)N[C@@H](C)C(=O)N[C@H](C)C(=O)N(C)[C@@H](CC(C)C)C(=O)N(C)[C@@H](CC(C)C)C(=O)N(C)[C@@H](C(C)C)C(=O)N1C | – |
| – | 27 (≈ 32.1 µg/mL) | 3.18 | 1.4 | C/C=C/C[C@@H](C)[C@@H](O)[C@H]1C(=O)N[C@@H](C)C(=O)N(C)CC(=O)N(C)[C@@H](CC(C)C)C(=O)N[C@@H](C(C)C)C(=O)N(C)[C@@H](CC(C)C)C(=O)N[C@@H](C)C(=O)N[C@H](C)C(=O)N(C)[C@@H](CC(C)C)C(=O)N(C)[C@@H](CC(C)C)C(=O)N(C)[C@@H](C(C)C)C(=O)N1C | – |
| – | 2.2 (≈ 2.65 µg/mL) | 2.61 | – | C/C=C/C[C@@H](C)[C@H]1OC(=O)[C@H](C(C)C)N(C)C(=O)[C@H](CC(C)C)N(C)C(=O)[C@H](CC(C)C)N(C)C(=O)[C@@H](C)NC(=O)[C@H](C)NC(=O)[C@H](CC(C)C)N(C)C(=O)[C@H](C(C)C)NC(=O)[C@H](CC(C)C)N(C)C(=O)CN(C)C(=O)[C@H](CC)NC(=O)[C@H]1NC | – |
| – | 10 (≈ 11.3 µg/mL) | 3.64 | 2.7 | CC[C@@H]1NC(=O)[C@H](CC(C)C)N(C)C(=O)[C@H](CC)N(C)C(=O)[C@H](CC(C)C)N(C)C(=O)[C@H](CC(C)C)N(C)C(=O)[C@@H](C)NC(=O)[C@H](C)NC(=O)[C@H](CC(C)C)N(C)C(=O)[C@H](C(C)C)NC(=O)[C@H](CC(C)C)N(C)C(=O)CN(C)C1=O | – |
| – | 10 (≈ 8.38 µg/mL) | -2.44 | – | CC(C)C[C@@H]1NC(=O)[C@H](C)NC(=O)[C@H](Cc2ccc(O)cc2)N(C)C(=O)[C@H](Cc2ccccc2)NC(=O)CN(C)C(=O)[C@@H]2CCCN2C(=O)[C@@H](Cc2ccccc2)N(C)C1=O (cyclo(AL[dNMeF]P[Sar]F[NMeY])) | 0.2 |
| – | 17 (≈ 13.7 µg/mL) | -1.78 | – | CC[C@H](C)[C@@H]1NC(=O)[C@H](Cc2ccc(O)cc2)N(C)C(=O)[C@H](C)NC(=O)CN(C)C(=O)[C@@H]2CCCN2C(=O)[C@@H](Cc2ccccc2)N(C)C(=O)[C@H](CC(C)C)NC1=O (cyclo(A[NMeY]IL[dNMeF]P[Sar])) | – |
| – | 9 (≈ 7.54 µg/mL) | -1.52 | – | CC[C@H](C)[C@@H]1NC(=O)[C@H](Cc2ccc(O)cc2)N(C)C(=O)[C@H](Cc2ccccc2)NC(=O)CN(C)C(=O)[C@@H]2CCCN2C(=O)[C@@H](Cc2ccccc2)N(C)C(=O)[C@H](C)NC1=O (cyclo(A[dNMeF]P[Sar]F[NMeY]I)) | – |
| 1 to 3 | – | – | – | CC[C@H]1OC(=O)[C@H](C)[C@@H](O[C@H]2C[C@@](C)(OC)[C@@H](O)[C@H](C)O2)[C@H](C)[C@@H](O[C@@H]2O[C@H](C)C[C@H](N(C)C)[C@H]2O)[C@](C)(O)C[C@@H](C)CN(C)[C@H](C)[C@@H](O)[C@]1(C)O [AZITHROMYCIN] | – |
| > 10 | – | – | – | CC[C@H]1OC(=O)[C@H](C)[C@@H](O[C@H]2C[C@@](C)(OC)[C@@H](O)[C@H](C)O2)[C@H](C)[C@@H](O[C@@H]2O[C@H](C)C[C@H](N(C)C)[C@H]2O)[C@](C)(OC)C[C@@H](C)C(=O)[C@H](C)[C@@H](O)[C@]1(C)O [CLARITHROMYCIN] | – |
| – | 0.45 (≈ 0.396 µg/mL) | -0.13 | – | CC[C@H](C)[C@@H]1NC(=O)[C@H](Cc2ccc(O)cc2)N(C)C(=O)[C@H](Cc2ccccc2)NC(=O)CN(C)C(=O)[C@@H]2CCCN2C(=O)[C@@H](Cc2ccccc2)N(C)C(=O)[C@H](CC(C)C)NC1=O [CORDYHEPTAPEPTIDE A] (cyclo(F[NMeY]IL[dNMeF]P[Sar])) | – |
| – | 2.7 (≈ 2.34 µg/mL) | -0.43 | – | CC(C)C[C@@H]1NC(=O)[C@H](C(C)C)NC(=O)[C@H](Cc2ccc(O)cc2)N(C)C(=O)[C@H](Cc2ccccc2)NC(=O)CN(C)C(=O)[C@@H]2CCCN2C(=O)[C@@H](Cc2ccccc2)N(C)C1=O [Cordyheptapeptide C] | 1.9 |
| 1 to 3 | – | -3.9 | – | CC[C@H]1OC(=O)[C@H](C)[C@@H](O[C@H]2C[C@@](C)(OC)[C@@H](O)[C@H](C)O2)[C@H](C)[C@@H](O[C@@H]2O[C@H](C)C[C@H](N(C)C)[C@H]2O)[C@](C)(O)C[C@@H](C)C(=O)[C@H](C)[C@@H](O)[C@]1(C)O [ERYTHROMYCIN] | – |

| SMILES | Papp [1] [×10⁻⁶ cm/s] | solubility thermodynamic [2] [µM] | logD hydrocarbon water [3] | Papp at 2 µM [4] [×10⁻⁶ cm/s] | Papp at 16 h [5] [×10⁻⁶ cm/s] |
| --- | --- | --- | --- | --- | --- |
| CC[C@H](C)[C@@H]1NC(=O)[C@H](C)N(C)C(=O)[C@H](Cc2ccccc2)NC(=O)CN(C)C(=O)[C@@H]2CCCN2C(=O)[C@@H](Cc2ccccc2)N(C)C(=O)[C@H](CC(C)C)NC1=O (cyclo(F[NMeA]IL[dNMeF]P[Sar])) | – | 16 (≈ 12.6 µg/mL) | 0.71 | – | 5.9 |
| CC[C@H](C)[C@@H]1NC(=O)[C@H](Cc2ccccc2)N(C)C(=O)[C@H](Cc2ccccc2)NC(=O)CN(C)C(=O)[C@@H]2CCCN2C(=O)[C@@H](Cc2ccccc2)N(C)C(=O)[C@H](CC(C)C)NC1=O (cyclo(F[NMeF]IL[dNMeF]P[Sar])) | – | 2.3 (≈ 1.99 µg/mL) | 2.13 | – | 2.3 |
| CC[C@H](C)[C@@H]1NC(=O)[C@H](Cc2ccc(O)cc2)N(C)C(=O)[C@H](Cc2ccccc2)NC(=O)CN(C)C(=O)[C@@H]2CCCN2C(=O)[C@@H](C)N(C)C(=O)[C@H](CC(C)C)NC1=O (cyclo(F[NMeY]IL[dNMeA]P[Sar])) | – | – | -1.71 | – | 1.3 |
| CC[C@H](C)[C@@H]1NC(=O)[C@H](Cc2ccc(O)cc2)N(C)C(=O)[C@H](Cc2ccccc2)NC(=O)CN(C)C(=O)[C@H](C)N(C)C(=O)[C@@H](Cc2ccccc2)N(C)C(=O)[C@H](CC(C)C)NC1=O (cyclo(F[NMeY]IL[dNMeF][NMeA][Sar])) | – | 37 (≈ 32.1 µg/mL) | 0.92 | – | 7.8 |
